In ChEMBL document CHEMBL5661969, “Preclinical evaluation of a potent novel DNA-dependent protein kinase inhibitor NU7441” (Cancer Res, 2006):
Calls of active or inactive are those of the source. The rule behind the calls is not given here.

Tests used:
[1] = biological target: T1, DNA-dependent protein kinase catalytic subunit (Homo sapiens, UniProt P78527); assay: Inhibition of DNA-PK in human SW480 cells assessed potentiation of ionizing radiation-induced cytotoxicity by measuring ratio of cytotoxic agent required to kill 90% of the cells in the absence and presence of compound; type: cell-based
[2] = Toxicity in human SW620 cell xenografted athymic nude CD1 mouse assessed as maximum body weight loss at 11.35 mg/kg, ip administered 5 times daily for 5 days relative to control; type: organism-based, SW-620; conditions: in vivo, 120 h, time 5 day
SW-620 [3] = assay: Antitumor activity against human SW620 cells xenografted in athymic nude CD1 mouse assessed as tumor growth delay at 11.35 mg/kg, ip administered 5 times daily for 5 days; type: functional; conditions: time 5 day
[4] = Inhibition of ATM in Chinese hamster DNA-PK proficient V3-YAC cells assessed as potentiation of ionizing radiation-induced cytotoxicity by measuring fold change in radiation LD90 at 10 umol/L preincubated for 1 hr followed by gamma-irradiation and measured after 16 hrs by crystal violet staining based assay relative to radiation alone; design: species or system Cricetulus griseus; conditions: dose 10 µmol/L; time 17 hrs; condition cancer
[5] = Inhibition of ATM in Chinese hamster DNA-PK proficient V3-YAC cells assessed as potentiation of etoposide-induced cytotoxicity by measuring fold change in etoposide LD90 at 10 umol/L measured after 16 hrs by crystal violet staining based assay relative to etoposide alone; design: species or system Cricetulus griseus; conditions: dose 10 µmol/L, condition cancer
[6] = Cytotoxicity against Chinese hamster DNA-PK deficient V3 cells assessed as increase in etoposide-induced cytotoxicity by measuring fold change in etoposide LD90 at 10 umol/L measured after 16 hrs by crystal violet staining based assay relative to etoposide alone; type: toxicity, cell-based, Cricetulus griseus; conditions: v3, 16 h, 10 µM, dose 10 µmol/L
[7] = biological target: T1, DNA-dependent protein kinase catalytic subunit; assay: Inhibition of DNA-PK in human HCT-116 cells assessed as potentiation of ionizing radiation-induced cytotoxicity relative to radiation alone; type: cell-based
[8] = biological target: T1, DNA-dependent protein kinase catalytic subunit; assay: Inhibition of DNA-PK in human HCT-116 cells assessed as potentiation of etoposide-induced cytotoxicity relative to etoposide alone; type: cell-based
[9] = Cytotoxicity against Chinese hamster DNA-PK deficient V3 cells assessed as reduction in cell survival measured after 16 hrs by crystal violet staining based assay; type: toxicity, Cricetulus griseus; conditions: v3, 16 h
Outline: (§1)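 V3 (DNA-PKcs-deficient CHO) and V3-YAC (human DNA-PKcs YAC, kept on G-418 500 μg/mL) cells were grown in RPMI/10% FBS. Exponential cells were exposed to agent in 0.5% DMSO for 16 h, then trypsinized and reseeded at 100–100,000 per dish in drug-free medium. Colonies were stained with crystal violet after 10–14 days and counted. Survival is relative to 0.5% DMSO controls.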

[10] = Cytotoxicity against Chinese hamster DNA-PK proficient V3-YAC cells assessed as reduction in cell survival measured after 16 hrs by crystal violet staining based assay; type: toxicity, Cricetulus griseus; outline: as §1
[11] = Selectivity ratio of LD90 for cytotoxicity against Chinese hamster DNA-PK proficient V3-YAC cells to LD90 for cytotoxicity against Chinese hamster DNA-PK deficient V3 cells; type: toxicity, cell-based, Cricetulus griseus
Outline: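 Clonogenic survival of V3 and V3-YAC Chinese hamster ovary cells, RPMI/10% FBS, V3-YAC kept under G-418 at 500 μg/mL. Colonies read 10–14 days later. LD90 is the dose or concentration killing 90%, and the LD90 ratio gives the fold change.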

SW-620 [12] = assay: Induction of DNA damage in human SW620 cells assessed as increase in formation of gamma-H2AX phosphorylation foci per cell at 1 umol/L preincubated for 1 hr followed by compound washout and measured after 30 mins by DAPI staining based immunofluorescence microscopic analysis; type: functional; conditions: dose 1 µmol/L
Outline: (§2)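 SW620 cells on coverslips at 50–70% confluence, preincubated 1 h ± 1 μmol/L agent, then 1 μmol/L etoposide for 1 h, washed three times, and kept ± agent for up to 24 h. Fixation in −20 °C methanol, then anti-γH2AX Ser139 antibody with FITC secondary and DAPI mounting. Foci counted in 30 nuclei from three areas per sample, in triplicate.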

SW-620 [13] = assay: Induction of DNA damage in human SW620 cells assessed as loss of gamma-H2AX phosphorylation foci formation at 1 umol/L preincubated for 1 hr followed by compound washout and measured after 4 hrs by DAPI staining based immunofluorescence microscopic analysis relative to control; type: functional; conditions: dose 1 µmol/L, at 1 µM; outline: as §2
SW-620 [14] = assay: Induction of DNA damage in human SW620 cells assessed as loss of gamma-H2AX phosphorylation foci formation at 1 umol/L preincubated for 1 hr followed by compound washout and measured after 16 hrs by DAPI staining based immunofluorescence microscopic analysis relative to control; type: functional; conditions: dose 1 µmol/L, at 1 µM; outline: as §2
SW-620 [15] = assay: Cell cycle arrest in human SW620 cells assessed as increase in G2-M-phase cell population at 0.1 uM measured after 16 hrs by propidium iodide staining based flow cytometry relative to control; type: functional
SW-620 [16] = assay: Cell cycle arrest in human SW620 cells assessed as reduction in S-phase cell population at 0.1 uM measured after 16 hrs by propidium iodide staining based flow cytometry; type: functional
SW-620 [17] = assay: Cell cycle arrest in human SW620 cells assessed as increase in G2-M-phase cell population at 10 nM measured after 16 hrs by propidium iodide staining based flow cytometry relative to control; type: functional
SW-620 [18] = assay: Cell cycle arrest in human SW620 cells assessed as reduction in S-phase cell population at 10 nM measured after 16 hrs by propidium iodide staining based flow cytometry; type: functional

T1 sequence (P78527 whole entry): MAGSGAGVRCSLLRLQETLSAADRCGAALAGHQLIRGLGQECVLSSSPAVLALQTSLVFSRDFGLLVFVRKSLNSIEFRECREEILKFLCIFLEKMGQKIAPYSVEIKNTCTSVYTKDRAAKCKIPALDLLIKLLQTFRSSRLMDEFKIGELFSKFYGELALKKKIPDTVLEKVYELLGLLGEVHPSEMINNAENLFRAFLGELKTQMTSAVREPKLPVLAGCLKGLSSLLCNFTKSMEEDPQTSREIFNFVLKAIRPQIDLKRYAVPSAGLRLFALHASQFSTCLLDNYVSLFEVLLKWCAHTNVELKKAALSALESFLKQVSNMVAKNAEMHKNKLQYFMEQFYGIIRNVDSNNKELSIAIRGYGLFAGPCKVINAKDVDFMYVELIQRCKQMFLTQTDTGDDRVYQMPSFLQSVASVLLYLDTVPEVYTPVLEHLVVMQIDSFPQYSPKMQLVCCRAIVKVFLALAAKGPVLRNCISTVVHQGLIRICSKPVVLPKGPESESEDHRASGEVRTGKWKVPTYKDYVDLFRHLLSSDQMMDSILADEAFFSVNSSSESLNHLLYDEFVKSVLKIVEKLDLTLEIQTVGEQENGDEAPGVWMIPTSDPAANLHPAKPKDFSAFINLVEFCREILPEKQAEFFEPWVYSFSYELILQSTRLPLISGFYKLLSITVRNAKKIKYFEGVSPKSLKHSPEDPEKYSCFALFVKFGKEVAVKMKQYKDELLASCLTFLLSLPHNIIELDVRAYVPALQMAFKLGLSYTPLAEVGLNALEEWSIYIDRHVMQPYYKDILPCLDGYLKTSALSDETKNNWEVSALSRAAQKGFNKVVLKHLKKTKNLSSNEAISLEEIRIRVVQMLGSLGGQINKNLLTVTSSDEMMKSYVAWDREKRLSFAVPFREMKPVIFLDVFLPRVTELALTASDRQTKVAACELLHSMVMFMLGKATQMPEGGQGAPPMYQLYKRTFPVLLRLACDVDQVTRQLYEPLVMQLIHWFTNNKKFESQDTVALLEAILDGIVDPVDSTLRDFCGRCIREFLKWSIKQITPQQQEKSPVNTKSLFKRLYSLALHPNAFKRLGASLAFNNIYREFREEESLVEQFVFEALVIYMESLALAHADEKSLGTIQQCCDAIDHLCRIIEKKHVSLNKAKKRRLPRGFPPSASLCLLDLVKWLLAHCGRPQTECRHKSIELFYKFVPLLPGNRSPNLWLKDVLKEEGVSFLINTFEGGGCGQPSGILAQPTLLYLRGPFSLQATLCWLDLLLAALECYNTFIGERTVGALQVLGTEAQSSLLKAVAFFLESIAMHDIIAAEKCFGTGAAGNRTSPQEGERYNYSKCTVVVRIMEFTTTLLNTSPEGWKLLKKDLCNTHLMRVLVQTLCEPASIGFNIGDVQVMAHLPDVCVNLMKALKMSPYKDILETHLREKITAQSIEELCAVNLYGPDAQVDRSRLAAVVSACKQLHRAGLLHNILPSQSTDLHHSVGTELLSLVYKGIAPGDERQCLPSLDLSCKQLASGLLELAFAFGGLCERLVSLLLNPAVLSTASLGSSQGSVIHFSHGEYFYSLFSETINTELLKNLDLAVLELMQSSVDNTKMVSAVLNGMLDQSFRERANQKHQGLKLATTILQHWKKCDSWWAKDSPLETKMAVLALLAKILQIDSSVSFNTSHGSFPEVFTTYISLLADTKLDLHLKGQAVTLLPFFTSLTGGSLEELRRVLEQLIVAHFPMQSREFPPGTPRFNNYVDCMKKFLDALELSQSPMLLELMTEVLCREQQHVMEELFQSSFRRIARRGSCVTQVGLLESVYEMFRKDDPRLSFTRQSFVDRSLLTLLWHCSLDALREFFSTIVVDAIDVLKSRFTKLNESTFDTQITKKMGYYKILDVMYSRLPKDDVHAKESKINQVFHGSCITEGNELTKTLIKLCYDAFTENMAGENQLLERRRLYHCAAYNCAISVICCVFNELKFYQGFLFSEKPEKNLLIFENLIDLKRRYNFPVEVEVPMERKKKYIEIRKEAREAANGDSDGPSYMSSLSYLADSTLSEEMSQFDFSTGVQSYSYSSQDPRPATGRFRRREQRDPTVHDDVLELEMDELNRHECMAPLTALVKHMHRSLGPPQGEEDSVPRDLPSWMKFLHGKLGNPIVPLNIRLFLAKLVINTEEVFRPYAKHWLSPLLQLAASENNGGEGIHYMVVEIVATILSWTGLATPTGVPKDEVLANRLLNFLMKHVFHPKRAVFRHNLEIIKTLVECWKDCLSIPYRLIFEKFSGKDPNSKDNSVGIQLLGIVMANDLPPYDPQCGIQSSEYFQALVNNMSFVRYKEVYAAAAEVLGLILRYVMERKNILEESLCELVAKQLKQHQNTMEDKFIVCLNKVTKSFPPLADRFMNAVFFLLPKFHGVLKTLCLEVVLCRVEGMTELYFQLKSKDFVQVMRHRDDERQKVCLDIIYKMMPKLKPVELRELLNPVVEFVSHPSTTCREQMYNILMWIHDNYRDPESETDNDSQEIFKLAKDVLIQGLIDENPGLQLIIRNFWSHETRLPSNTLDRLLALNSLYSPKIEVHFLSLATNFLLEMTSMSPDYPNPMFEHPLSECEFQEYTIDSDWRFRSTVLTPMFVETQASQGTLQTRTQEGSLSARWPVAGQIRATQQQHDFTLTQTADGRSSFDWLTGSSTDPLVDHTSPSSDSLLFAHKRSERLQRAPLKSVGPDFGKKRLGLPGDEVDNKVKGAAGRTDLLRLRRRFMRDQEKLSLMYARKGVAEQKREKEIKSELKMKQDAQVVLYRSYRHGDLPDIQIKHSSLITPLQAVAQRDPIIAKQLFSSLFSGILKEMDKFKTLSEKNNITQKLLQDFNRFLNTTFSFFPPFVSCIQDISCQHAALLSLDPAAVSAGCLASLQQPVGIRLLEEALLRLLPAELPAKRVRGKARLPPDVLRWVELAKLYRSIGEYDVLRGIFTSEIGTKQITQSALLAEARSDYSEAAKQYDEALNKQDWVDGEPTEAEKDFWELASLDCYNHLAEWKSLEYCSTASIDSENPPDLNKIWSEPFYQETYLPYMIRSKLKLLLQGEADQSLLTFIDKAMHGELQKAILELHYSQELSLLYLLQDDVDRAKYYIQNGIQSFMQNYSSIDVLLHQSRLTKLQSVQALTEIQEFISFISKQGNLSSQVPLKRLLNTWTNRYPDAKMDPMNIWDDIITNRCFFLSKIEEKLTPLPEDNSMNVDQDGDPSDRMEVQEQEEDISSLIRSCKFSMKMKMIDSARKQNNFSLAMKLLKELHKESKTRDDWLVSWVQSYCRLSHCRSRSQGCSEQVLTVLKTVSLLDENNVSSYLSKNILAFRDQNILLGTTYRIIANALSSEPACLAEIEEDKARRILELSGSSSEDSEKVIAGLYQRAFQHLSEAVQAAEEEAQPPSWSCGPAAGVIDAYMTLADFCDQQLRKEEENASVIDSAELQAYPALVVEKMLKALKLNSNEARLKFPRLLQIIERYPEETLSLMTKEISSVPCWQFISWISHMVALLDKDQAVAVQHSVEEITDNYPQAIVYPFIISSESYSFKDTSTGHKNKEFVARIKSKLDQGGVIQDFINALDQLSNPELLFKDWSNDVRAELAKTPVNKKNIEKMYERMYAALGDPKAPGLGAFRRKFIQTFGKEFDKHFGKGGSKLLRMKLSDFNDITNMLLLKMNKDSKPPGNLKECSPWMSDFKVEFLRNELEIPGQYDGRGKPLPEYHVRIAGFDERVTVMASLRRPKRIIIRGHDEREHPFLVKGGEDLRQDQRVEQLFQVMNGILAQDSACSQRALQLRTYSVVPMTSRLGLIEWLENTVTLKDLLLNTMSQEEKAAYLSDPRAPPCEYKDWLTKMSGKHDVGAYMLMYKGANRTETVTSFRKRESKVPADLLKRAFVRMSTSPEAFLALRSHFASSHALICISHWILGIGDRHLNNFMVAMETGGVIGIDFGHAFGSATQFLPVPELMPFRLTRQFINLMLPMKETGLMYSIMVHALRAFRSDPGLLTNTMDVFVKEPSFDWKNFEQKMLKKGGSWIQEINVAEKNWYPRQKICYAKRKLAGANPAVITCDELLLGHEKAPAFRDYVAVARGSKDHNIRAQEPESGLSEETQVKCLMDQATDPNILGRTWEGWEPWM

O=c1cc(N2CCOCC2)oc2c(-c3ccccc3)cccc12
Ratio [1]: 1.9

COc1cc([C@@H]2c3cc4c(cc3[C@@H](O[C@@H]3O[C@@H]5CO[C@@H](C)O[C@H]5[C@H](O)[C@H]3O)[C@H]3COC(=O)[C@H]23)OCO4)cc(OC)c1OP(=O)(O)O [ETOPOSIDE PHOSPHATE]
Activity [2]: 6% | Time (SW-620 [3]): 2.7 days

O=c1cc(-c2cccc3c2Sc2ccccc2S3)oc(N2CCOCC2)c1 [KU-55933]
fold change (FC) [4]: 2 | fold change (FC) [5]: 6 | fold change (FC) [6]: 6

CC(=O)c1ccc(N2CCOCC2)cc1O
fold change (FC) [7]: 4 | fold change (FC) [8]: 15

COC[C@H]1OC(=O)c2coc3c2[C@@]1(C)C1=C(C3=O)[C@@H]2CCC(=O)[C@@]2(C)C[C@H]1OC(C)=O
Ratio [1]: 2.8

COc1cc([C@@H]2c3cc4c(cc3[C@@H](O[C@@H]3O[C@@H]5CO[C@@H](C)O[C@H]5[C@H](O)[C@H]3O)[C@H]3COC(=O)[C@H]23)OCO4)cc(OC)c1O [ETOPOSIDE]
LD90 [9]: 0.6 µmol/L | LD90 [10]: 1.8 µmol/L | selectivity ratio [11]: 3 | Activity (SW-620 [12]): 22 | Activity (SW-620 [13]): 39% | Activity (SW-620 [14]): 5.3% | Activity (SW-620 [15]): 83% | Activity (SW-620 [16]): Active

COc1cccc2c1C(=O)c1c(O)c3c(c(O)c1C2=O)C[C@@](O)(C(=O)CO)C[C@@H]3O[C@H]1C[C@H](N)[C@H](O)[C@H](C)O1 [DOXORUBICIN]
Activity (SW-620 [17]): 158% | Activity (SW-620 [18]): Active
